Key:
[1] = Microsomal stability assay, human; type: in vitro ADME; details: pooled human liver microsomes (microsomal (S9) fractions), % remaining parent compound; for remaining at 0 h: 0 min; for remaining at 0.25 h: 15 min; for remaining at 0.5 h: 30 min; for remaining at 1 h: 60 min
[2] = MRC-5SV2 cytotoxicity; type: cell-based, human; details: human, MRC-5SV2 cells, MRC-5 CC50, MRC-5SV2 cells, 3 days incubation
Summary of the method: (§1)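 MRC-5SV2 cells (3×10^4 cells/mL) in MEM with Earl's salts, L-glutamine, NaHCO3 and 5% inactivated FCS, at 37 °C and 5% CO2. Exposure to test compound (ten 4-fold dilutions, top 64 μM, <1% DMSO) lasted 3 days. Resazurin was then added for 4 h at 37 °C, with fluorescence read at ex 550/em 590 nm. CC50 from % reduction relative to untreated (100%) and medium-only (0%) controls.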

[3] = test system: T. cruzi Tulahuen CL2 β-galactosidase strain; assay: In vitro activity against T. cruzi intracellular amastigotes in MRC-5SV2 cells; type: cell-based; details: Trypanosoma cruzi, MRC-5 SV2, 168 h, read-out: T. cruzi EC50
Summary of the method: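 Nifurtimox-sensitive Tulahuen CL2 β-galactosidase parasites infected MRC-5SV2 fibroblasts in MEM with 200 mM L-glutamine, 16.5 mM NaHCO3 and 5% inactivated FCS, at 37 °C and 5% CO2. Wells held 4×10^3 cells and 4×10^4 parasites. Test compound was given as ten 4-fold dilutions (top 64 μM, <1% DMSO) for 7 days. CPRG was then added for 4 h at 37 °C and absorbance read at 540 nm. IC50 from % reduction versus untreated-infected controls; mean ± SEM, 2–4 experiments. Benznidazole reference.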

[4] = Microsomal stability assay, hamster; type: in vitro ADME; details: hamster microsomal (S9) fractions, % remaining parent compound; for remaining at 0 h: 0 min; for remaining at 0.25 h: 15 min; for remaining at 0.5 h: 30 min; for remaining at 1 h: 60 min
[5] = test system: primary peritoneal mouse macrophages (PMM); assay: PMM cytotoxicity; type: cell-based; details: read-out: PMM CC50; primary peritoneal mouse macrophages
[6] = PMM cytotoxicity; type: cell-based, mouse; details: Swiss, mouse, PMM CC50, primary peritoneal mouse macrophages
[7] = test system: T. b. brucei (Squib 427 strain); assay: In vitro activity against T. b. brucei; type: cell-based; details: Trypanosoma brucei, read-out: T. b. bruc. EC50
[8] = test system: T. b. rhodesiense (STIB-900 strain); assay: In vitro activity against T. b. rhodesiense; type: cell-based; details: Trypanosoma brucei, read-out: T. b. rhod. EC50
Summary of the method: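 STIB-900 parasites, axenic in HMI-9 with 10% FBS at 37 °C and 5% CO2, seeded at 4×10^3 parasites/well. Test compound was given as ten 4-fold dilutions (top 64 μM, <1% DMSO). Growth period […], then resazurin added and fluorescence measured after 24 h. IC50 from a sigmoid variable-slope fit versus untreated controls; mean ± SEM, 2–4 experiments. Suramin as reference.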

[9] = test system: L. infantum MHOM/MA (BE)/67; type: cell-based, Leishmania infantum; details: versus compound 9
Summary of the method: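 Intracellular amastigotes of hamster spleen origin infected Swiss mouse peritoneal macrophages (elicited 2 days with 2% potato starch), in RPMI-1640 with 5% inactivated FCS, at 37 °C and 5% CO2, 4.5×10^5 parasites/well. Test compound (ten 4-fold dilutions, top 64 μM, <1% DMSO) was added 2 h post-infection. After 5 days, amastigotes/macrophage were counted after 10% Giemsa. IC50 was derived from % reduction versus controls; mean ± SEM, 2–4 experiments. Miltefosine reference.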

[10] = test system: MRC-5SV2 cells; assay: MRC-5SV2 cytotoxicity; type: cell-based, human; details: read-out: MRC-5 CC50, 3 days incubation
Summary of the method: as §1

Row | Structure (SMILES) | remaining at 0 h ([1]; CYP – NADPH (Phase-I)) | remaining at 0.25 h ([1]; CYP – NADPH (Phase-I)) | remaining at 0.5 h ([1]; CYP – NADPH (Phase-I)) | remaining at 1 h ([1]; CYP – NADPH (Phase-I)) | remaining at 0 h ([1]; UGT Enz. (Phase-II)) | remaining at 0.25 h ([1]; UGT Enz. (Phase-II)) | remaining at 0.5 h ([1]; UGT Enz. (Phase-II)) | remaining at 1 h ([1]; UGT Enz. (Phase-II)) | CC50 at 3 days [2] | EC50 [3] | remaining at 0 h ([4]; CYP – NADPH (Phase-I)) | remaining at 0.25 h ([4]; CYP – NADPH (Phase-I)) | remaining at 0.5 h ([4]; CYP – NADPH (Phase-I)) | remaining at 1 h ([4]; CYP – NADPH (Phase-I)) | remaining at 0 h ([4]; UGT Enz. (Phase-II)) | remaining at 0.25 h ([4]; UGT Enz. (Phase-II)) | remaining at 0.5 h ([4]; UGT Enz. (Phase-II)) | CC50 at 5 days [6] | EC50 [7] | EC50 [8] | other results
1 | Cc1ncnc2c1c(Cl)cn2[C@@H]1O[C@H](CO)[C@@H](O)[C@H]1O [compound 7] | 100% | 96% | 97% | 96% | 100% | 102% | 97% | 96% | 54.8 ± 2.52 µM | 3.61 ± 1.24 µM | 100% | 95% | 93% | 93% | 100% | 96% | 100% | > 64 µM | 4.78 ± 2.19 µM | 0.84 ± 0.63 µM | remaining at 1 h ([4]; UGT Enz. (Phase-II)): 102%; CC50 [5]: 32 µM
2 | CCc1cn([C@@H]2O[C@H](CO)[C@@H](O)[C@H]2O)c2ncnc(C)c12 [compound 13] | 100% | 89% | 92% | 96% | 100% | 105% | 102% | 96% | > 64 µM | 2.54 ± 0.47 µM | 100% | 93% | 102% | 91% | 100% | 101% | 103% | > 64 µM | 0.75 ± 0.18 µM | 0.43 ± 0.06 µM | remaining at 1 h ([4]; UGT Enz. (Phase-II)): 108%; fold improved activity against L. infantum compared to the 7-methyl analogue 9 [9]: 8 fold
3 | CCc1cn([C@@H]2O[C@H](CO)[C@@H](O)[C@H]2O)c2ncnc(N)c12 [compound 39, 7-ethyl-7-deazaadenosine] | – | – | – | – | – | – | – | – | 50.4 µM | 0.99 ± 0.25 µM | – | – | – | – | – | – | – | > 64 µM | 0.65 ± 0.02 µM | 0.5 ± 0.03 µM | CC50 [10]: > 64 µM
4 | CCOc1ncnc2c1c(CC)cn2[C@@H]1O[C@H](CO)[C@@H](O)[C@H]1O [compound 42] | – | – | – | – | – | – | – | – | 52.5 µM | 7.71 ± 0.91 µM | – | – | – | – | – | – | – | > 64 µM | 1.25 ± 0.06 µM | 2.06 ± 0.51 µM | CC50 [10]: > 64 µM

Source: article PMC8358123 (International Journal for Parasitology: Drugs and Drug …, 2021)
